The values below come from the RNAGym collection of RNA variant scans (doi:10.1126/science.aae0568).

Variants at the floor of the assay were thinned out.

B1: tRNA (parent)
chain: GUUCCGUUGGCGUAAUGGUAACGCGUCUCCCUCCUAAGGAGAAGACUGCGGGUUCGAGUCCCGUACGGAACG

The data set covers variants of B1. The data set is described as follows: yeast fitness relative to wild type (ratio to wild type); higher = fitter; tRNA-Arg(CCU), competitive growth, 37 C, YPD. In a few lines: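 A pool of Saccharomyces cerevisiae strains, each with a tRNA-Arg(CCU) gene variant at the native genomic locus, was competed in YPD at 37°C for 24 hours across six parallel replicates. The variants had been chemically synthesised at a 3% per-site mutation rate over 69 sites, and gene amplicons before and after competition were read by 100-nucleotide paired-end sequencing. Darwinian fitness relative to wild type rested on changes in genotype frequencies. Genotypes required ≥ 100 starting reads, and estimates < 0.5 were set to 0.5.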
For G12C U13A U16G C24G A69U, the yeast fitness is no more than 0.5.
The value for A21G U35G A37G A42G was no more than 0.5.
C11G A15C G50C: the yeast fitness is no more than 0.5.
Under G25A C33G A57G G58A U59C A65U stands no more than 0.5.
Under G6A U54C C60G stands no more than 0.5; under C27A A65G C66U, 0.772.
Under A36C G38C G52A stands no more than 0.5; under U2C G9C A69C, 0.524; under G6A G51C, 0.595.
As for U16A G51A, the yeast fitness is 0.752.
The value for C5G U16A A69U was no more than 0.5.
Under C11U A21U A69C stands 0.772.
The value for G17A A20C G44C was 0.617; that for U2A C5A U64G C66U was no more than 0.5.
Take G25C G39C G44C C49U C60U G68C: the yeast fitness was no more than 0.5.
Under U2C A57G C66G stands no more than 0.5.
The value for U16C A21U C30U C34G A36C was no more than 0.5; that for G12C G17A was 0.673; that for C4U C5G C29G C31G A37C G63A was 0.542.
Regarding G9A C29G G44A, the yeast fitness stood at 0.614.
Under G6A A21G stands 0.965; under C4A A14U A20C U28G A70U, no more than 0.5; under U19C A37C C62A U64C, no more than 0.5.
For the variant A21U C22A C29G C55A U59C, the yeast fitness amounted to 0.647.
Under U13C G52A C55G A69U stands no more than 0.5; under A15C A43C G48C, 0.544; under U3C G56A C60A, 0.568.
Under C33A U35C C46U C49U G52C C61U C66U A69U stands 0.528; under C60G C66A, 0.541.
The value for U8A G18C G41A was no more than 0.5.
For C30G U47C, the yeast fitness worked out at 0.701.
Under A43U C60G A70C stands 0.599.
Under U16C U47A G52A stands no more than 0.5.
The value for C11U A15U C31A U32A A57G G67A was no more than 0.5; that for U3C G38A G48A was 0.595.
As for G9A C30A, the yeast fitness was 0.964.
Under U2C A20U C62U stands 0.571; under A21G A36G A40C A42C, no more than 0.5.
Under A37C A43U G63A stands 0.666.
The value for U16A C24U C29A was 0.57; that for C11U A36U was 0.606.
Consider C22U U32G C34U A40G G58A C66U, for which the yeast fitness was no more than 0.5.
For A14G A21C C30G A57U, the yeast fitness is no more than 0.5.
The value for C30A U47C was 0.775.
Under C5G C61A C62U A65U A69C stands no more than 0.5.
On to U2C C4A G18C G63A, for which the yeast fitness amounted to 0.633.
The value for C4A U64C G68C was 0.971; that for U26G C27G U47A U54C C62U was no more than 0.5.
The value for G18A G25C A43U was 0.6.
Under U19C U53C stands 0.694; under C5U U32G C33G, no more than 0.5.
As for C30U C31G G39C C55A C62U A70U, the yeast fitness is no more than 0.5.
G18C U35A A45C G48A: the yeast fitness is no more than 0.5.
As to A15U A42G C46G C61A, the yeast fitness was no more than 0.5.
The value for C5G C31G A57C was 0.502; that for C22U C33U G51A was no more than 0.5.
The value for C5G G12C A45C C46U C55U C62U was no more than 0.5; that for U2A G12C C34G A65U was no more than 0.5; that for C30A C46G was 0.991.
Under U3C G38C stands 0.813; under U13A G23C A37C G38A, 0.554; under A21U U26A C27G C30G A36U G38C C46U C49G A65U, no more than 0.5.
A20U C34G G48C: the yeast fitness came to 0.53.
Under A36U C62U A65U stands 0.519; under U2G C34U, 0.616.
The value for C24A A43U A45C was no more than 0.5; that for G39U A45G G51A was 0.527; that for U8C G23C C27G G50A C66G A69G was 0.836.
The value for G10C was 0.661.
With G39C C49U A65U, the yeast fitness was no more than 0.5.
The value for C30A C46U G52A C55U was no more than 0.5.
On to C34A C55G, for which the yeast fitness worked out at 0.517.
The value for C4A A20G C34G C66U was no more than 0.5; that for U8C C46U C49G was 0.701.
For the variant U28A A65U, the yeast fitness is 0.642.
Under U2C A14U A15G C30U C34U G51C C55U stands 0.596; under C27A U35A G48A U59C, 0.567.
Under U7G C30A C62A stands no more than 0.5.
The value for G6A G44C A69U was 0.586; that for C5G C33A A37C C61U C62A was no more than 0.5; that for G10A C30G C60G G63A A65U C66U was no more than 0.5.
As to G48A U53C C60A C61U, the yeast fitness is no more than 0.5.
Under A14U U35C A37U stands no more than 0.5; under C4U G9C G18A A21G C24U A37C, 0.694.
As to C22U C30U C33U U47A G58A A65C, the yeast fitness was no more than 0.5.
Under C4G U7A A42C G48C stands no more than 0.5; under C11A G67A A70G, 0.562.
Under C4U C30A U59C A69C stands 0.568; under U7G U32A C46U C60A, no more than 0.5.
As for G10A A21U U53A, the yeast fitness was 0.521.
Under C27G C30G A40G C49A stands 0.571; under U3A A15G U28C C60A, 0.522.
Under G10C A36U C60G stands no more than 0.5; under U13C G38A C49U, no more than 0.5.
The value for G9C C24U U26G was 0.51; that for C27U C30U A70G was 0.624.
U3C A21G C30A C33G U59A C66U: the yeast fitness is no more than 0.5.
Under U8G C29U G50C U59A stands no more than 0.5; under U19G C24A C30U, no more than 0.5.
The value for A36C A57U was 0.509; that for U2A C11G C34G U64G was no more than 0.5; that for C4U A40G A65U was 0.596.
With G6C A45G, the yeast fitness was 0.823.
The value for G6A C29U was 0.748; that for C5G G17A A20C G38A G58C C66U was no more than 0.5.
With G17C A36G A57G C66U A69C, the yeast fitness was 0.59.
Under C29G C33U G68A stands no more than 0.5; under A14C U28A U54C G56C G58A, no more than 0.5.
Under A21U U32G G51C C61U stands 0.541; under G25A C27G A45U C55A, no more than 0.5.
As to U3G C30G A40C C46U C49U G68C, the yeast fitness was no more than 0.5.
The value for U3A U8A C31G A40C was 0.563.
The value for U3A A40C C62U was 0.548; that for A57C A65G was 0.573; that for G6A A20G C31G C46U G67A was no more than 0.5.
Under U16C C60G A65G stands no more than 0.5.
Take U7C C61A: the yeast fitness was 0.678.
Take A43C C55U C66G: the yeast fitness was no more than 0.5.
Under C11A A14G C31G C34G C61U stands no more than 0.5.
The value for U19A U26A was 0.907; that for G6A C11G G17U G38A A43U U54A was no more than 0.5.
Under A20C C34A G56C stands no more than 0.5; under U2G A20U G25C C49G, no more than 0.5.
In the case of A15G A21C U54G A65U, the yeast fitness was no more than 0.5.
The value for U16A C62U A69G was 0.922; that for C4G G9C G41A U53C C55U U59A A70U was no more than 0.5; that for G38A G68A was 0.718.
The value for C24G A43G C49U C55G was 0.643; that for A15U G23A A45G was no more than 0.5; that for U7A G44C was 0.718.
The value for U2C G39A G44A was 0.66; that for C33A C34G G50A A70U was no more than 0.5.
Take U2C G56C: the yeast fitness turned out to be 0.727.
The value for C5G U8A G41C U47A was 0.605; that for U26A C31G G63C was no more than 0.5.
The value for C11G G12C G23C A40G was no more than 0.5; that for C29U G68U was 0.803; that for U16A C24G C49G U53C was no more than 0.5.
Under G12A A21G G44A C46U A69C stands 0.507.
For the variant U8A C24U A40C A42C A45U, the yeast fitness was no more than 0.5.
The value for U28A A37C C61G G68U was no more than 0.5; that for C11G A14C G23C G41C was 0.531; that for G6A U32A A37U A43C G48C was no more than 0.5.
The value for G38C A70G was 0.756.
Under A14C G17C stands 0.622; under A15G A20U C60G, 0.542.
For A15C C31A U59C A69G, the yeast fitness was no more than 0.5.
The value for C24U G25A C30U C46A was 0.829; that for A20C C27U G51C U64A C66U A69C was no more than 0.5.
Under U32C G52C stands 0.602; under C24A G67U, 0.669.
Turning to C24G G50A C55G, the yeast fitness is no more than 0.5.
Under C5G A20G A36C A42G stands no more than 0.5; under G6A C31U G51A, 0.599.
Under C29G U53G stands no more than 0.5; under G6C C29A C55A A65G, no more than 0.5.
U8A C31G C55U G67C: the yeast fitness is no more than 0.5.
The value for C27G C33U A45U G63A was no more than 0.5.
The value for U7A U19C A43G C60G was no more than 0.5; that for A40G A65U was 0.813.
The value for C29A C30A G50A was no more than 0.5; that for A20G A36G A37U was no more than 0.5.
Regarding G10C U35G, the yeast fitness is no more than 0.5.
For the variant A37G A40G, the yeast fitness amounted to 0.912.
Under C11A G25A C46G A57U stands no more than 0.5; under C22G C27G C29G C34A G44C G56A A57G, 0.529; under G6C U7C, 0.757.
